Assay results reported in ChEMBL document CHEMBL1158529, “Synthesis and biological evaluation of novel C5 halogen-functionalized S-DABO as potent HIV-1 non-nucleoside reverse transcriptase inhibitors” (Bioorg Med Chem, 2010).
Active and inactive are the calls of the source. The calls are words filed in the database; no cut-off is given here.

target: Human immunodeficiency virus type 1 reverse transcriptase (Human immunodeficiency virus 1, UniProt Q72547); assay: Inhibition of HIV1 reverse transcriptase by ELISA
Method in brief: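 HIV-1 reverse transcriptase activity measured with a poly(rA)/oligo(dT)15 homopolymer template and read by HIV antigen-detection ELISA.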

How did the IC50 turn out when `O=c1[nH]c(SCc2ccccc2)nc(Cc2ccccc2)c1I` was run?
Its IC50 is 10.1 µM.

With `Cc1c(Cc2ccccc2)nc(SC(C)c2ccccc2)[nH]c1=O` (centres undefined) as the compound, how does the IC50 read?
The IC50 was over 100 µM.

With `O=c1[nH]c(SCc2ccc3ccccc3c2)nc(Cc2ccccc2)c1I` as the compound, how does the IC50 read?
The IC50 was 2.04 µM.

For `O=c1[nH]c(SCc2ccc3ccccc3c2)nc(Cc2ccccc2)c1Br`, which IC50 is on record?
Its IC50 is 12.3 µM.

`O=c1cc(Cc2ccccc2)nc(SCCc2ccccc2)[nH]1` was tested. Which IC50 did it give?
The IC50 was 17.4 µM.

`O=c1cc(Cc2ccccc2)nc(SCCCc2ccccc2)[nH]1` was tested. Which IC50 did it give?
Its IC50 is 8.17 µM.

`Cc1ccccc1CSc1nc(Cc2ccccc2)c(I)c(=O)[nH]1` was tested. Which IC50 did it give?
The IC50 was 4.16 µM.

How did the IC50 turn out when `O=c1[nH]c(SCCCc2ccccc2)nc(Cc2ccccc2)c1I` was run?
Its IC50 is 0.18 µM.

Which IC50 does the source give for `Cc1ccccc1CSc1nc(Cc2ccccc2)cc(=O)[nH]1` here?
The IC50 was 47.7 µM.

Which IC50 does the source give for `CC(C)(C)c1ccc(CSc2nc(Cc3ccccc3)c(I)c(=O)[nH]2)cc1` here?
The IC50 was 5.62 µM.

For `Cc1cccc(CSc2nc(Cc3ccccc3)c(I)c(=O)[nH]2)c1`, which IC50 is on record?
The IC50 was 3.03 µM.

`CCOCSc1nc(Cc2ccccc2)cc(=O)[nH]1` was tested. Which IC50 did it give?
The IC50 was over 100 µM.

How did the IC50 turn out when `C=CCSc1nc(Cc2ccccc2)cc(=O)[nH]1` was run?
Its IC50 is over 100 µM.

With `Cc1c(Cc2ccccc2)nc(SCOCc2ccccc2)[nH]c1=O` as the compound, how does the IC50 read?
Its IC50 is 19 µM.

For `COc1cccc(CSc2nc(Cc3ccccc3)c(I)c(=O)[nH]2)c1`, which IC50 is on record?
Its IC50 is 8.29 µM.

Which IC50 does the source give for `Cc1cccc(CSc2nc(Cc3ccccc3)c(Br)c(=O)[nH]2)c1` here?
Its IC50 is 26.7 µM.

With `O=c1cc(Cc2ccccc2)nc(SCOCc2ccccc2)[nH]1` as the compound, how does the IC50 read?
Its IC50 is 12.1 µM.

For `Cc1c(Cc2ccccc2)nc(SCCc2ccccc2)[nH]c1=O`, which IC50 is on record?
The IC50 was 59.6 µM.

How did the IC50 turn out when `COc1cccc(CSc2nc(Cc3ccccc3)c(C)c(=O)[nH]2)c1` was run?
Its IC50 is 48.7 µM.

How did the IC50 turn out when `Cc1ccccc1CSc1nc(Cc2ccccc2)c(C)c(=O)[nH]1` was run?
Its IC50 is over 100 µM.

For `O=c1[nH]c(SCCc2ccccc2)nc(Cc2ccccc2)c1I`, which IC50 is on record?
The IC50 was 2.4 µM.

`Cc1cccc(CSc2nc(Cc3ccccc3)cc(=O)[nH]2)c1` was tested. Which IC50 did it give?
Its IC50 is 91.1 µM.

Which IC50 does the source give for `Cc1ccccc1CSc1nc(Cc2ccccc2)c(Br)c(=O)[nH]1` here?
Its IC50 is 24.9 µM.

Which IC50 does the source give for `COc1cccc(CSc2nc(Cc3ccccc3)cc(=O)[nH]2)c1` here?
The IC50 was 90.8 µM.

`O=c1[nH]c(SCCc2ccccc2)nc(Cc2ccccc2)c1Br` was tested. Which IC50 did it give?
Its IC50 is 13.9 µM.

With `CC(Sc1nc(Cc2ccccc2)cc(=O)[nH]1)c1ccccc1` (centres undefined) as the compound, how does the IC50 read?
The IC50 was over 100 µM.

How did the IC50 turn out when `CCOCn1c(Cc2ccccc2)c(C(C)C)c(=O)[nH]c1=O` [EMIVIRINE] was run?
The IC50 was 0.15 µM.

`Cc1c(Cc2ccccc2)nc(SCCCc2ccccc2)[nH]c1=O` was tested. Which IC50 did it give?
Its IC50 is 2.93 µM.

`CCOCSc1nc(Cc2ccccc2)c(C)c(=O)[nH]1` was tested. Which IC50 did it give?
Its IC50 is 51.7 µM.

target: Human immunodeficiency virus type 1 reverse transcriptase (Human immunodeficiency virus 1) (UniProt Q72547); assay: Inhibition of HIV1 reverse transcriptase up to 100 uM by ELISA
Method in brief: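 RT assay on a poly(rA)/oligo(dT)15 homopolymer template with HIV antigen-detection ELISA read-out. Compounds were tested for loss of RT activity at concentrations up to 100 µM. Values are means of three separate experiments, with triplicate variation under 15%.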

How did the inhibition turn out when `Cc1c(Cc2ccccc2)nc(SCc2ccccc2)[nH]c1=O` was run?
Its inhibition is “inactive”.

`Cc1c(Cc2ccccc2)nc(SCc2ccc3ccccc3c2)[nH]c1=O` was tested. Which inhibition did it give?
Its inhibition is “inactive”.

Which inhibition does the source give for `Cc1c(Cc2ccccc2)nc(SCc2ccc(C(C)(C)C)cc2)[nH]c1=O` here?
The inhibition was “inactive”.

For `O=c1cc(Cc2ccccc2)nc(SCc2ccc3ccccc3c2)[nH]1`, which inhibition is on record?
Its inhibition is “inactive”.

Which inhibition does the source give for `CC(C)(C)c1ccc(CSc2nc(Cc3ccccc3)cc(=O)[nH]2)cc1` here?
Its inhibition is “inactive”.

`Cc1cccc(CSc2nc(Cc3ccccc3)c(C)c(=O)[nH]2)c1` was tested. Which inhibition did it give?
The inhibition was “inactive”.

`O=c1cc(Cc2ccccc2)nc(SCc2ccccc2)[nH]1` was tested. Which inhibition did it give?
Its inhibition is “inactive”.

`C=CCSc1nc(Cc2ccccc2)c(C)c(=O)[nH]1` was tested. Which inhibition did it give?
The inhibition was “inactive”.

target: Human immunodeficiency virus type 1 reverse transcriptase (Human immunodeficiency virus 1) (UniProt Q72547); assay: Ratio of nevirapine IC50 to compound IC50 for HIV1 reverse transcriptase

Which Ratio IC50 does the source give for `O=c1[nH]c(SCCCc2ccccc2)nc(Cc2ccccc2)c1I` here?
Its Ratio IC50 is 23.

target: Human immunodeficiency virus type 1 reverse transcriptase (Human immunodeficiency virus 1) (UniProt Q72547); assay: Ratio of compound IC50 to 5a3 IC50 for HIV1 reverse transcriptase

How did the Ratio IC50 turn out when `O=c1cc(Cc2ccccc2)nc(SCCCc2ccccc2)[nH]1` was run?
Its Ratio IC50 is 45.
